Values after ≈ are worked out from the molar mass of the structure shown.
Tested on: Botrytis cinerea
Assay: Fungicidal activity against Botryotinia fuckeliana assessed as inhibition of spore germination at 25 degC after 6 hr by microscopic analysis
Format: functional, organism-based
How it was run: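 B. cinerea strain from a university plant disease institute, grown 2 weeks at 20 °C on PDA; conidia scraped into sterile water, filtered through cheesecloth, suspended in 0.1% Tween 20 and adjusted to 1.0 × 10⁶ spores/mL. Samples taken up in methanol and diluted in sterile water to a concentration series (methanol <1% final); 1% methanol control. 10 μL spore–sample aliquots on glass slides in triplicate, moist chamber, germination scored microscopically.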

Question: Which IC50 does the source give for `C=C(C)n1c(=O)n(C(=O)c2ccccc2)c2ccccc21` here?
Answer: 81.9 µg/mL (≈ 294 µM)

Question: For `C=C(C)n1c(=O)n(C(=O)C(C)C)c2ccccc21`, which IC50 is on record?
Answer: 134 µg/mL (≈ 548 µM)

Question: With `C=C(C)n1c(=O)n(C(=O)Cc2ccc3ccccc3c2)c2ccccc21` as the molecule, how does the IC50 read?
Answer: > 500 µg/mL

Question: With `C=C(C)n1c(=O)n(C(=O)Cc2ccccc2)c2ccccc21` as the molecule, how does the IC50 read?
Answer: 168 µg/mL (≈ 576 µM)

Question: `C=C(C)n1c(=O)n(C(=O)Cc2ccc(Cl)cc2)c2ccccc21` was tested. Which IC50 did it give?
Answer: 17.3 µg/mL (≈ 52.8 µM)

Question: How did the IC50 turn out when `C=C(C)n1c(=O)n(C(C)=O)c2ccccc21` was run?
Answer: > 500 µg/mL

Question: `C=C(C)C(=O)n1c(=O)n(C(=C)C)c2ccccc21` was tested. Which IC50 did it give?
Answer: 64 µg/mL (≈ 264 µM)

Question: `C=C(C)n1c(=O)n(C(=O)CCCc2c[nH]c3ccccc23)c2ccccc21` was tested. Which IC50 did it give?
Answer: 302 µg/mL (≈ 839 µM)

Question: Which IC50 does the source give for `C=C(C)n1c(=O)n(C(=O)c2ccccc2[N+](=O)[O-])c2ccccc21` here?
Answer: 442 µg/mL (≈ 1370 µM)

Question: Which IC50 does the source give for `C=C(C)n1c(=O)n(C(=O)C(CC)c2ccccc2)c2ccccc21` (configuration not stated) here?
Answer: 186 µg/mL (≈ 580 µM)

Question: `C=C(C)n1c(=O)n(C(=O)CCCC)c2ccccc21` was tested. Which IC50 did it give?
Answer: 254 µg/mL (≈ 984 µM)

Question: Which IC50 does the source give for `C=C(C)n1c(=O)n(C(=O)CCCCC)c2ccccc21` here?
Answer: 129 µg/mL (≈ 475 µM)

Question: With `C=C(C)n1c(=O)n(C(=O)c2ccccc2Cl)c2ccccc21` as the molecule, how does the IC50 read?
Answer: 17.2 µg/mL (≈ 54.9 µM)

Question: With `C=C(C)n1c(=O)n(C(=O)c2ccc(Cl)cc2)c2ccccc21` as the molecule, how does the IC50 read?
Answer: 66.8 µg/mL (≈ 214 µM)

Question: For `C=C(C)n1c(=O)n(C(=O)Cc2ccc(OC)cc2)c2ccccc21`, which IC50 is on record?
Answer: 118 µg/mL (≈ 366 µM)

Question: How did the IC50 turn out when `C=C(C)n1c(=O)n(C(=O)CC)c2ccccc21` was run?
Answer: > 500 µg/mL

Question: For `C=C(C)n1c(=O)n(C(=O)CCC)c2ccccc21`, which IC50 is on record?
Answer: > 500 µg/mL

Question: Which IC50 does the source give for `Cc1cc(C)nc(Nc2ccccc2)n1` [PYRIMETHANIL] here?
Answer: 209 µg/mL (≈ 1050 µM)

Question: Which IC50 does the source give for `C=C(C)n1c(=O)n(C(=O)COc2ccc(Cl)cc2)c2ccccc21` here?
Answer: 108 µg/mL (≈ 315 µM)

Question: `C=CC(=O)n1c(=O)n(C(=C)C)c2ccccc21` was tested. Which IC50 did it give?
Answer: 32.2 µg/mL (≈ 141 µM)

Question: For `C=C(C)n1c(=O)n(C(=O)c2ccc([N+](=O)[O-])cc2)c2ccccc21`, which IC50 is on record?
Answer: 93.3 µg/mL (≈ 289 µM)

Question: How did the IC50 turn out when `C=C(C)n1c(=O)n(C(=O)c2ccncc2)c2ccccc21` was run?
Answer: 152 µg/mL (≈ 544 µM)

Question: For `C=C(C)n1c(=O)n(C(=O)c2ccco2)c2ccccc21`, which IC50 is on record?
Answer: 104 µg/mL (≈ 387 µM)

Question: Which IC50 does the source give for `C=C(C)n1c(=O)n(C(=O)C(CC)CC)c2ccccc21` here?
Answer: 277 µg/mL (≈ 1020 µM)

Question: How did the IC50 turn out when `C=C(C)n1c(=O)n(C(=O)COc2ccccc2)c2ccccc21` was run?
Answer: 303 µg/mL (≈ 983 µM)

Question: For `C=C(C)n1c(=O)n(C(=O)CCc2ccccc2)c2ccccc21`, which IC50 is on record?
Answer: 126 µg/mL (≈ 410 µM)

Question: `C=C(C)n1c(=O)n(C(=O)CCC(C)C)c2ccccc21` was tested. Which IC50 did it give?
Answer: 335 µg/mL (≈ 1230 µM)

From ChEMBL document CHEMBL3044828, “Synthesis of 1-acyl-3-isopropenylbenzimidazolone derivatives and their activity against Botrytis cinerea” (J Agric Food Chem, 2010)
